Data taken from ChEMBL document CHEMBL4346672, “Antimicrobial and KPC/AmpC inhibitory activity of functionalized benzosiloxaboroles” (Eur J Med Chem, 2019).
In brackets after ≈: the same amount, converted by molar mass. Activity calls are given as the source filed them. The rule behind the calls is not given here.

Experiments:
Enterococcus faecalis [1] = test: Antibacterial activity against Enterococcus faecalis ATCC 29212 assessed as diameter of zone inhibition measured after 18 hrs by CLSI disc diffusion method; format: functional
In short: (§1)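 Disc diffusion on Mueller-Hinton II agar. Compounds dissolved in DMSO. Strains stored at -80 °C and subcultured twice on tryptic soy agar before testing. Inhibition zones read after 35 °C, 18 h.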

[2] = test system: Bordetella bronchiseptica; test: Antibacterial activity against Bordetella bronchiseptica ATCC 4617 measured after 18 hrs by CLSI broth dilution method; format: functional; conditions: ATCC 4617, 18 h
In short: (§2)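 Broth MIC in Mueller-Hinton II broth following CLSI, compounds dissolved in DMSO. Strains subcultured twice on tryptic soy agar before testing. Growth read after 35 °C, 18 h.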

[3] = test system: Bordetella bronchiseptica; test: Antibacterial activity against Bordetella bronchiseptica ATCC 4617 assessed as diameter of zone inhibition measured after 18 hrs by CLSI disc diffusion method; format: functional; in short: as §1
Candida parapsilosis [4] = test: Antifungal activity against Candida parapsilosis ATCC 22019 assessed as diameter of zone inhibition incubated for 24 hrs by CLSI disc diffusion method; format: functional
In short: (§3)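 Yeast disc diffusion on Mueller-Hinton agar supplemented with 2% glucose and 0.5 mg/L methylene blue. Compounds in DMSO. Yeasts subcultured on Sabouraud dextrose agar before testing. Zones read after 35 °C, 24 h.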

Saccharomyces cerevisiae [5] = test: Antifungal activity against Saccharomyces cerevisiae ATCC 9763 diameter of zone inhibition incubated for 24 hrs by CLSI disc diffusion method; format: functional
In short: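 Disc-diffusion run on Mueller-Hinton II agar with 2% glucose and 0.5 mg/L methylene blue, using compounds in DMSO. Yeast was precultured on Sabouraud dextrose agar (24–48 h, 30 °C). Zones read after 24 h at 35 °C.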

Proteus mirabilis [6] = test: Antibacterial activity against Proteus mirabilis ATCC 12453 measured after 18 hrs by CLSI broth dilution method; format: functional; conditions: ATCC 12453, 18 h; in short: as §2
Candida parapsilosis [7] = test: Antifungal activity against Candida parapsilosis ATCC 22019 assessed as decrease in fungal cell growth at 0.78 to 12.5 mg/L incubated for 24 hrs by CLSI broth dilution method; format: functional; conditions: Lodderomyces parapsilosis, ATCC 22019, 24 h
In short: (§4)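 Yeast broth dilution in RPMI 1640 with 2% glucose, compounds in DMSO. Yeasts pre-grown on Sabouraud dextrose agar. Growth read after 35 °C, 24 h.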

Candida albicans [8] = test: Antifungal activity against Candida albicans ATCC 90028 assessed as diameter of zone inhibition incubated for 24 hrs by CLSI disc diffusion method; format: functional; in short: as §3
Staphylococcus aureus [9] = test: Antibacterial activity against Staphylococcus aureus ATCC 6538P measured after 18 hrs by CLSI broth dilution method; format: functional; in short: as §2
[10] = test system: Staphylococcus epidermidis; test: Antibacterial activity against Staphylococcus epidermidis ATCC 12228 assessed as diameter of zone inhibition measured after 18 hrs by CLSI disc diffusion method; format: functional; in short: as §1
Burkholderia cepacia = test: Antibacterial activity against Burkholderia cepacia ATCC 25416 assessed as diameter of zone inhibition measured after 18 hrs by CLSI disc diffusion method; format: functional; in short: as §1
Candida albicans [11] = test: Antifungal activity against Candida albicans ATCC 90028 assessed as decrease in fungal cell growth at 0.78 to 12.5 mg/L incubated for 24 hrs by CLSI broth dilution method; format: functional; conditions: ATCC 90028, 24 h; in short: as §4
[12] = test system: Stenotrophomonas maltophilia; test: Antibacterial activity against Stenotrophomonas maltophilia ATCC 13637 assessed as diameter of zone inhibition measured after 18 hrs by CLSI disc diffusion method; format: functional; in short: as §1
Enterobacter cloacae [13] = test: Antibacterial activity against Enterobacter cloacae DSM 6234 assessed as diameter of zone inhibition measured after 18 hrs by CLSI disc diffusion method; format: functional; in short: as §1
Enterococcus faecalis [14] = test: Antibacterial activity against Enterococcus faecalis ATCC 29212 measured after 18 hrs by CLSI broth dilution method; format: functional; conditions: ATCC 29212, 18 h; in short: as §2
Serratia marcescens [15] = conditions: ATCC 13880
Acinetobacter baumannii [16] = test: Antibacterial activity against Acinetobacter baumannii ATCC 19606 measured after 18 hrs by CLSI broth dilution method; format: functional; conditions: ATCC 19606, 18 h; in short: as §2
Pichia kudriavzevii [17] = test: Antifungal activity against Candida krusei ATCC 6258 assessed as diameter of zone inhibition incubated for 24 hrs by CLSI disc diffusion method; format: functional; in short: as §3
Pichia kudriavzevii [18] = test: Antifungal activity against Candida krusei ATCC 6258 assessed as decrease in fungal cell growth at 0.78 to 12.5 mg/L incubated for 24 hrs by CLSI broth dilution method; format: functional; conditions: ATCC 6258, 24 h; in short: as §4
Serratia marcescens [19] = test: Antibacterial activity against Serratia marcescens ATCC 13880 assessed as fold reduction of MIC in presence of efflux pump inhibitor PAbetaN incubated for 18 hrs by broth microdilution method; format: functional
In short: (§5)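 MICs determined with and without PAβN at 50 mg/L in Mueller-Hinton broth containing 1 mM MgSO₄. 2-fold serial dilutions per CLSI. Fold change taken from the paired MICs after 35 °C, 18 h.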

Staphylococcus aureus [20] = test: Antibacterial activity against Staphylococcus aureus ATCC 6538P assessed as diameter of zone inhibition measured after 18 hrs by CLSI disc diffusion method; format: functional; in short: as §1
[21] = Dissociation constant, pKa1 of compound in 0.1 M NaOH by potentiometric analysis; format: physicochemical
Klebsiella pneumoniae [22] = conditions: ATCC 13883
Saccharomyces cerevisiae [23] = test: Antifungal activity against Saccharomyces cerevisiae ATCC 9763 assessed as decrease in fungal cell growth at 0.78 to 12.5 mg/L incubated for 24 hrs by CLSI broth dilution method; format: functional; conditions: ATCC 9763, 24 h
In short: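 Yeast strain subcultured on Sabouraud dextrose agar for 24–48 h at 30 °C before testing. Compounds dissolved in DMSO.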

[24] = test system: Staphylococcus epidermidis; test: Antibacterial activity against Staphylococcus epidermidis ATCC 12228 measured after 18 hrs by CLSI broth dilution method; format: functional; conditions: ATCC 12228, 18 h; in short: as §2
Acinetobacter baumannii [25] = test: Antibacterial activity against Acinetobacter baumannii ATCC 19606 assessed as fold reduction of MIC in presence of efflux pump inhibitor PAbetaN incubated for 18 hrs by broth microdilution method; format: functional; in short: as §5
Enterobacter cloacae [26] = test: Antibacterial activity against Enterobacter cloacae DSM 6234 measured after 18 hrs by CLSI broth dilution method; format: functional; conditions: DSM 6234, 18 h; in short: as §2
Candida tropicalis [27] = test: Antifungal activity against Candida tropicalis IBA 171 assessed as diameter of zone inhibition incubated for 24 hrs by CLSI disc diffusion method; format: functional; in short: as §3
Klebsiella pneumoniae [28] = test: Antibacterial activity against Klebsiella pneumoniae ATCC 13883 measured after 18 hrs by CLSI broth dilution method; format: functional; conditions: ATCC 13883, 18 h; in short: as §2
Candida tropicalis [29] = test: Antifungal activity against Candida tropicalis IBA 171 assessed as decrease in fungal cell growth at 0.78 to 12.5 mg/L incubated for 24 hrs by CLSI broth dilution method; format: functional; conditions: IBA 171, 24 h; in short: as §4
Proteus mirabilis [30] = test: Antibacterial activity against Proteus mirabilis ATCC 12453 assessed as diameter of zone inhibition measured after 18 hrs by CLSI disc diffusion method; format: functional; in short: as §1
Escherichia coli = test: Antibacterial activity against Escherichia coli ATCC 25922 measured after 18 hrs by CLSI broth dilution method; format: functional; conditions: ATCC 25922, 18 h; in short: as §2
Pseudomonas aeruginosa = test: Antibacterial activity against Pseudomonas aeruginosa ATCC 27853 assessed as diameter of zone inhibition measured after 18 hrs by CLSI disc diffusion method; format: functional, organism-based; in short: as §1

SMILES | diameter of the inhibition zone (DIZ) (Enterococcus faecalis [1]) | MIC [2] [µg/mL] | diameter of the inhibition zone (DIZ) [3] | diameter of the inhibition zone (DIZ) (Candida parapsilosis [4]) | diameter of the inhibition zone (DIZ) (Saccharomyces cerevisiae [5]) | MIC (Proteus mirabilis [6]) [µg/mL] | MIC (Candida parapsilosis [7]) [µg/mL] | diameter of the inhibition zone (DIZ) (Candida albicans [8]) | MIC (Staphylococcus aureus [9]) [µg/mL] | diameter of the inhibition zone (DIZ) [10] [mm] | diameter of the inhibition zone (DIZ) (Burkholderia cepacia) | MIC (Candida albicans [11]) [µg/mL] | diameter of the inhibition zone (DIZ) [12] | diameter of the inhibition zone (DIZ) (Enterobacter cloacae [13]) | MIC (Enterococcus faecalis [14]) [µg/mL] | DIZ (Serratia marcescens [15]) | MIC (Acinetobacter baumannii [16]) [µg/mL] | diameter of the inhibition zone (DIZ) (Pichia kudriavzevii [17]) | MIC (Pichia kudriavzevii [18]) [µg/mL] | fold change (FC) (Serratia marcescens [19]) | also measured
C[Si]1(C)OB(O)c2cc(F)c(CO)c(F)c21 | inactive | > 400 | inactive | inactive | inactive | > 400 | 400 (≈ 1640 µM) | inactive | 200 (≈ 819 µM) | 19 | inactive | > 400 | inactive | inactive | > 400 | inactive | 400 (≈ 1640 µM) | inactive | 400 (≈ 1640 µM) | 4 | diameter of the inhibition zone (DIZ) (Staphylococcus aureus [20]): 17 mm; pKa [21]: 5.8; DIZ (Klebsiella pneumoniae [22]): inactive; MIC (Saccharomyces cerevisiae [23]): 400 µg/mL (≈ 1640 µM); MIC [24]: 200 µg/mL (≈ 819 µM); fold change (FC) (Acinetobacter baumannii [25]): 2; MIC (Enterobacter cloacae [26]): > 400 µg/mL; diameter of the inhibition zone (DIZ) (Candida tropicalis [27]): inactive; MIC (Klebsiella pneumoniae [28]): > 400 µg/mL; MIC (Candida tropicalis [29]): > 400 µg/mL; diameter of the inhibition zone (DIZ) (Proteus mirabilis [30]): inactive; MIC (Escherichia coli): > 400 µg/mL; diameter of the inhibition zone (DIZ) (Pseudomonas aeruginosa): inactive
C[Si]1(C)OB(O)c2c(C=O)cc(F)c(F)c21 | inactive | 400 (≈ 1650 µM) | inactive | inactive | 13 mm | > 400 | 100 (≈ 413 µM) | 11 mm | 50 (≈ 207 µM) | 28 | inactive | 400 (≈ 1650 µM) | inactive | inactive | 400 (≈ 1650 µM) | inactive | 400 (≈ 1650 µM) | inactive | > 400 | 2 | diameter of the inhibition zone (DIZ) (Staphylococcus aureus [20]): 21 mm; pKa [21]: 5.2; DIZ (Klebsiella pneumoniae [22]): inactive; MIC (Saccharomyces cerevisiae [23]): 100 µg/mL (≈ 413 µM); MIC [24]: 100 µg/mL (≈ 413 µM); fold change (FC) (Acinetobacter baumannii [25]): 2; MIC (Enterobacter cloacae [26]): > 400 µg/mL; diameter of the inhibition zone (DIZ) (Candida tropicalis [27]): 11 mm; MIC (Klebsiella pneumoniae [28]): > 400 µg/mL; MIC (Candida tropicalis [29]): 200 µg/mL (≈ 826 µM); diameter of the inhibition zone (DIZ) (Proteus mirabilis [30]): inactive; MIC (Escherichia coli): > 400 µg/mL; diameter of the inhibition zone (DIZ) (Pseudomonas aeruginosa): inactive
